In ChEMBL document CHEMBL3992512, “The Discovery and Hit-to-Lead Optimization of Tricyclic Sulfonamides as Potent and Efficacious Potentiators of Glycine Receptors” (J Med Chem, 2017):
Values after ≈ are worked out from the molar mass of the structure shown. Active and inactive are the calls of the source.

Tests used:
[1] = biological target: Glycine receptor alpha-3/beta (Homo sapiens) (UniProt O75311+P48167); test: Positive allosteric modulation of human glycine alpha3beta receptor expressed in HEK293T cells assessed as compound concentration required to induce up to 3-fold leftward shift in glycine-induced increase in chloride ion flux after 4 mins by Schild plot analysis; assay type: cell-based
In short: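 HEK293T cells stably expressing human GlyRα3β, ~12000 cells/well, plated overnight and loaded with membrane potential blue dye. Glycine 1:2 dilution series premixed with compound at varying concentrations in HEPES/NaCl/mannitol buffer, pH 7.4. FLIPR fluorescence read 4 min and processed as AUC over baseline. mEC₃ is the lowest tested concentration giving a ≥3-fold leftward shift of glycine EC₅₀.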

human MDR1 = test: Efflux ratio of passive apparent permeability in MDCK cells harboring human MDR1; assay type: ADME, cell-based, Canis lupus familiaris; conditions: dog
In short: (§1)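 Bidirectional transport at 5 μM, in triplicate, across MDCK cells carrying control vector, human MDR1 or human ABCG2 (BCRP). Passive Papp is the mean of both directions in vector-control cells. Efflux ratios come from the MDR1 and BCRP lines.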

[2] = Passive apparent permeability in MDCK cells; assay type: ADME, cell-based, Canis lupus familiaris; conditions: dog; in short: as §1
human BCRP = test: Efflux ratio of passive apparent permeability in MDCK cells harboring human BCRP; assay type: ADME, cell-based, Canis lupus familiaris; conditions: dog; in short: as §1
[3] = Ratio of unbound Cmax in mouse brain to EC50 for glycine alpha3 receptor in mouse model of spared nerve injury-induced tactile allodynia at 50 mg/kg, po
[4] = Intrinsic clearance in mouse liver microsomes up to 40 mins in presence of NADPH; assay type: ADME, microsome; conditions: read-out: CLH
Mus musculus [5] = test: Antiallodynic activity in mouse model of spared nerve injury-induced tactile allodynia assessed as tactile threshold at 30 mg/kg, po measured 90 mins post dose by Von Frey filament assay; assay type: functional, organism-based
[6] = Ratio of unbound Cmax in mouse brain to EC50 for glycine alpha3 receptor in mouse model of spared nerve injury-induced tactile allodynia at 60 mg/kg, po
Plasma [7] = test: Unbound Cmax in mouse plasma at 30 mg/kg, ip; assay type: ADME, organism-based; conditions: in vivo
Mus musculus [8] = species on record: Mus musculus; test: Ex vivo positive allosteric modulation of glycine receptor in C57BL/6 mouse spinal cord assessed as potentiation of glycine-induced post synaptic current amplitude at 0.5 uM at holding potential of -60 mV after 10 mins in presence of sodium channel inhibitor TTX/AMPA/kainate receptor antagonist CNQX/GABAa receptor antagonist bicuculline/NMDA receptor antagonist APV by electrophysiology method relative to glycine alone
In short: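 Adult mouse spinal cord slices; dorsal horn neurons in laminae I–II were identified histologically and confirmed glycinergic by focal glycine (20 μM) with strychnine (10 μM) reversal. Postsynaptic current amplitude was recorded with glycine 20 μM alone, then with glycine plus compound at 0.5 μM, then with strychnine added. The readout is the mean ratio of PSC amplitude (compound + glycine / glycine alone), n = 5.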

[9] = Ratio of unbound Cmax in mouse brain to EC50 for glycine alpha3 receptor in mouse model of spared nerve injury-induced tactile allodynia at 30 mg/kg, po
In short: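 Mice dosed orally; unbound brain Cmax is total brain concentration × brain fraction unbound, sampled at multiple time points. It is divided by EC₅₀ for potentiation of mouse GlyRα3.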

[10] = Solubility in phosphate buffered saline; assay type: physicochemical
[11] = Solubility in fasted state simulated intestinal fluid; assay type: physicochemical
[12] = biological target: T1, Glycine receptor subunit alpha-3 (Homo sapiens, UniProt O75311); test: Binding affinity to human glycine alpha3 receptor expressed in HEK293T cells by SPR assay; parameters: species or system HEK-293T
T1 sequence (O75311 whole entry): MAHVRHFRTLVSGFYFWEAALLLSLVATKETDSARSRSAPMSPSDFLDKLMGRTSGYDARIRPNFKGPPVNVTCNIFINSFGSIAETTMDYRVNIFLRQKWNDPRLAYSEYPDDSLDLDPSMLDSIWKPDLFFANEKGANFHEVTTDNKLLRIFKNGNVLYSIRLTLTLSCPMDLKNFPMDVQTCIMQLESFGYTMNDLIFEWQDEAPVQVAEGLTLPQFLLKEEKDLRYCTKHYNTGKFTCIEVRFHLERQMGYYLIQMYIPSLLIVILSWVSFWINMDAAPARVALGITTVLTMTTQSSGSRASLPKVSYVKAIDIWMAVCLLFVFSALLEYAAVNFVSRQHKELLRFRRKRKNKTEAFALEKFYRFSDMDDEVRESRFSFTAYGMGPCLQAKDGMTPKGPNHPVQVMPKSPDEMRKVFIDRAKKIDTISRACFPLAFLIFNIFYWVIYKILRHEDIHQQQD

[13] = biological target: T1, Glycine receptor subunit alpha-3; test: Positive allosteric modulation of human glycine alpha3 receptor expressed in HEK293T cells assessed as potentiation of glycine-induced increase in chloride ion flux after 4 mins by membrane potential blue dye based FLIPR assay; assay type: cell-based, HEK-293T
Liver [14] = test: Drug metabolism in mouse liver microsomes assessed as oxidation of quinolinone core up to 40 mins in presence of NADPH; assay type: ADME, microsome
Plasma [15] = test: Unbound Cmax in mouse plasma at 50 mg/kg, ip; assay type: ADME, organism-based; conditions: in vivo
Liver [16] = test: Drug metabolism in mouse liver microsomes assessed as oxidation of benzodioxolane moiety up to 40 mins in presence of NADPH; assay type: ADME, microsome
Liver [17] = test: Drug metabolism in mouse liver microsomes assessed as oxidation of pyrrolidine ring up to 40 mins in presence of NADPH; assay type: ADME, microsome
[18] = Ratio of unbound Cmax in mouse brain to EC50 for glycine alpha3 receptor in mouse model of spared nerve injury-induced tactile allodynia at 30 mg/kg, ip
In short: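 After intraperitoneal dosing, brains were collected at multiple time points. Unbound brain concentration is total brain concentration × brain fraction unbound, divided by mouse GlyRα3 potentiation EC₅₀.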

Plasma [19] = test: Stability in mouse plasma; assay type: ADME, cell-free
[20] = Drug degradation in neutral buffer at 37 degC after 1 hr
In short: (§2)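 Buffer stability was followed as percent decomposition at three conditions: neutral buffer at 37 °C over 1 h, pH 2 acidic buffer at room temperature, and pH 11 basic buffer at room temperature up to 20 h.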

[21] = Drug degradation in pH 11 basic buffer at room temperature measured after 20 hrs; in short: as §2
[22] = Chemical stability in pH 2 acidic buffer at room temperature measured immediately; assay type: physicochemical; in short: as §2

Compound | MEC [1] [µM] | efflux ratio (human MDR1) | Papp [2] [×10⁻⁶ cm/s] | efflux ratio (human BCRP) | microsomal CLint [4] [µL/min/mg] | also measured
CN1C(=O)[C@@H]2CN(S(=O)(=O)c3ccc4c(c3)CCO4)C[C@@H]2c2cnccc21 | 3.1 | 4.3 | 50 | 1.2 | 225 | Ratio [3]: 0.19
O=S(=O)(c1ccc2c(c1)OCO2)N1C[C@@H]2c3nccn3-c3ccccc3[C@@H]2C1 | 6.3 |  |  |  | 1670 | 
CN1C(=O)[C@@H]2CN(S(=O)(=O)c3ccc4c(c3)OCO4)C[C@@H]2c2cc(F)ccc21 (racemic) | 0.78 |  |  |  | 761 | 
CC(C)C[C@H](CN)CC(=O)O |  |  |  |  |  | Activity (Mus musculus [5]): Active
CN1C(=O)[C@@H]2CN(S(=O)(=O)c3ccc4c(c3)OCO4)C[C@@H]2c2ccncc21 (racemic) | 6.3 |  |  |  | 225 | 
C[C@H]1[C@@H]2c3cnccc3N(C)C(=O)[C@@H]2CN1S(=O)(=O)c1ccc2c(c1)OCO2 | > 25 |  |  |  |  | 
CN1C(=O)[C@]2(F)CN(S(=O)(=O)c3ccc4c(c3)OCO4)C[C@@H]2c2cnccc21 (racemic) | > 25 |  |  |  |  | 
C[C@H]1[C@H]2c3cnccc3N(C)C(=O)[C@H]2CN1S(=O)(=O)c1ccc2c(c1)OCO2 | > 25 |  |  |  |  | 
CN1C(=O)[C@@H]2CN(S(=O)(=O)c3ccc4scnc4c3)C[C@@H]2c2cnccc21 | 1.56 | 3.3 | 48 | 1.4 | 79 | Ratio [6]: 0.15
CN1C(=O)[C@@H]2CN(S(=O)(=O)c3ccc4c(c3)OCO4)C[C@@H]2c2cc(O)ccc21 | 0.39 | 3.2 | 18 | 3.1 | 499 | 
CN1C(=O)[C@@H]2CN(S(=O)(=O)c3ccc(F)c(Cl)c3)C[C@@H]2c2cnccc21 | 3.1 | 1.2 | 49 | 1.1 | 432 | 
O=S(=O)(c1ccc2c(c1)OCO2)N1C[C@@H]2c3ccccc3-n3ccnc3[C@@H]2C1 | 3.1 | 1.7 | 58 | 1.3 | 901 | fCmax (Plasma [7]): 0.13 µM
CN1C(=O)[C@@H]2CN(S(=O)(=O)c3ccc4c(c3)OCO4)C[C@@H]2c2cnccc21 | 0.2 | 0.8 | 52 | 0.9 | 151 | fold change (FC) (Mus musculus [8]): 4.9; Ratio [9]: 0.62; solubility [10]: 235 µM (≈ 91 µg/mL); solubility [11]: 296 µM (≈ 115 µg/mL)
CN1C(=O)[C@]2(C)CN(S(=O)(=O)c3ccc4c(c3)OCO4)C[C@@H]2c2ccccc21 (single isomer, unassigned) | > 25 |  |  |  |  | 
C[C@@H]1[C@H]2C(=O)N(C)c3ccncc3[C@H]2CN1S(=O)(=O)c1ccc2c(c1)OCO2 | > 25 |  |  |  |  | Kd [12]: > 20 µM; EC50 [13]: > 25 µM
CN1C(=O)[C@@H]2CN(S(=O)(=O)c3ccc4c(c3)OCO4)C[C@@H]2c2cccnc21 (racemic) | 3.1 |  |  |  | 760 | 
CN1C(=O)[C@@H]2CN(S(=O)(=O)c3ccc4c(c3)OCO4)C[C@@H]2c2ccccc21 | 0.78 |  | 46 |  |  | Drug metabolism (Liver [14]): Metabolite_Detected; fCmax (Plasma [15]): 0.07 µM; Drug metabolism (Liver [16]): Metabolite_Detected; Drug metabolism (Liver [17]): Metabolite_Detected

Compound | MEC [1] [µM] | efflux ratio (human MDR1) | Papp [2] [×10⁻⁶ cm/s] | efflux ratio (human BCRP) | microsomal CLint [4] [µL/min/mg] | also measured
CN1C(=O)[C@@H]2CN(S(=O)(=O)c3ccc4c(c3)OCO4)C[C@@H]2c2cc(C#N)ccc21 (racemic) | 12.5 |  |  |  | 374 | 
CN1C(=O)[C@@H]2CN(S(=O)(=O)c3ccc4c(c3)OCC4)C[C@@H]2c2cnccc21 | 1.56 | 2.9 | 28 | 0.7 | 177 | Ratio [6]: 0.38
CN1C(=O)[C@@H]2CN(S(=O)(=O)c3ccn4ccnc4c3)C[C@@H]2c2cnccc21 | 3.1 | 30 | 16 | 8.3 | 36 | 
CN1C(=O)[C@@H]2CN(S(=O)(=O)c3ccc4ncn(C)c4c3)C[C@@H]2c2cnccc21 | 3.1 |  |  |  |  | 
CN1C(=O)[C@H]2CN(S(=O)(=O)c3ccc4c(c3)OCO4)C[C@H]2c2ccccc21 | 6.3 |  |  |  | 2440 | 
C[C@H]1[C@@H]2C(=O)N(C)c3ccncc3[C@@H]2CN1S(=O)(=O)c1ccc2c(c1)OCO2 | > 25 |  |  |  |  | 
CN1C(=O)[C@@H]2CN(S(=O)(=O)c3ccc4c(c3)OCO4)C[C@]2(C)c2cnccc21 (racemic) | > 25 |  |  |  |  | 
CN1C(=O)[C@]2(C#N)CN(S(=O)(=O)c3ccc4c(c3)OCO4)C[C@@H]2c2cnccc21 (racemic) | > 25 |  |  |  |  | 
CN1C(=O)[C@@H]2CN(S(=O)(=O)c3ccc4nc[nH]c4c3)C[C@@H]2c2cnccc21 | 3.1 |  |  |  | < 14 | Ratio [18]: 0.047
C[C@@H]1[C@H]2c3cnccc3N(C)C(=O)[C@H]2CN1S(=O)(=O)c1ccc2c(c1)OCO2 | > 25 |  |  |  |  | 
C[C@@H]1[C@@H]2c3cnccc3N(C)C(=O)[C@@H]2CN1S(=O)(=O)c1ccc2c(c1)OCO2 | > 25 |  |  |  |  | 
CN1C(=O)[C@H]2CN(S(=O)(=O)c3ccc4c(c3)OCO4)C[C@H]2c2cnccc21 | > 25 | 1 | 14 | 0.9 | 213 | Activity (Mus musculus [8]): inactive
CN1C(=O)[C@@H]2CN(S(=O)(=O)c3ccc4c(c3)OCO4)C[C@@H]2c2ncccc21 | 0.78 | 1.5 | 45 | 1 | 136 | Ratio [9]: 0.006; solubility [10]: 7 µM (≈ 2.71 µg/mL); solubility [11]: 28 µM (≈ 10.8 µg/mL)
CN1C(=O)[C@@H]2CN(S(=O)(=O)c3ccc4ocnc4c3)C[C@@H]2c2cnccc21 | 0.39 | 3.6 | 25 | 1.1 | 73 | Stability (Plasma [19]): Unstable; Drug degradation [20]: 50%; Drug degradation [21]: 30%; Stability [22]: Unstable
CN1C(=O)[C@@H]2CN(S(=O)(=O)c3ccc4ccoc4c3)C[C@@H]2c2cnccc21 | 1.56 |  |  |  | 115 | 
C[C@@H]1[C@@H]2C(=O)N(C)c3ccncc3[C@@H]2CN1S(=O)(=O)c1ccc2c(c1)OCO2 | 3.1 |  |  |  |  | 
